Experimental findings from ChEMBL document CHEMBL3045565, “Microwave synthesis, characterization and bio-efficacy evaluation of novel chalcone based 6-carbethoxy-2-cyclohexen-1-one and 2H-indazol-3-ol derivatives” (Eur J Med Chem, 2013) are described below.

What all share (assay type): functional
Experiment [1] concerns Radical scavenging activity. Description: Antioxidant activity assessed as DPPH free radical scavenging activity at 500 ug/mL after 20 min by UV-Vis spectrophotometric analysis. Summed up: (§1)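 DPPH radical scavenging: samples were held at room temperature for 20 min in the dark, and absorbance was read at 517 nm. The control contained DMSO without compound, and methanol was used for baseline correction. Scavenging percentage was calculated from the absorbances.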

For experiment [2], the system named is Radical scavenging activity. Description: Antioxidant activity assessed as DPPH free radical scavenging activity at 20 ug/mL after 20 min by UV-Vis spectrophotometric analysis. Summed up: as §1
(DPPH is a stable violet radical that fades when it is reduced.)

The test system of another experiment is Staphylococcus aureus. Description: Antibacterial activity against Staphylococcus aureus MTCC 3160 assessed as growth inhibition at 100 ug/disk after 24 hr by disk diffusion method. To be noted: MTCC 3160, 24 h, read-out: DIZ. An outline of the steps: (§2)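 Disk diffusion on nutrient agar. Strains kept on NA slants at 37 °C and subcultured in nutrient broth before testing. A log-phase culture was spread on solidified medium, and sterile disks were loaded with compound from DMSO stock. DMSO served as control, with commercial antibiotics for reference. Plates ran 24 h at 37 °C, and inhibition zones (mm) were read in quadruplicate.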
A general note: In agar diffusion tests the substance spreads into inoculated agar from a disc or well.

Experiment [3] has as its system Radical scavenging activity. Description: Antioxidant activity assessed as DPPH free radical scavenging activity at 200 ug/mL after 20 min by UV-Vis spectrophotometric analysis. An outline of the steps: as §1
The test system of experiment [4] is Radical scavenging activity. Description: Antioxidant activity assessed as DPPH free radical scavenging activity at 400 ug/mL after 20 min by UV-Vis spectrophotometric analysis. Summed up:
as §1

Another experiment relates to Xanthomonas oryzae. Description: Antibacterial activity against Xanthomonas oryzae ITCC B-47 assessed as as growth inhibition at 100 ug/disk after 24 hr by disk diffusion method. As to conditions: ITCC B-47, 24 h, read-out: DIZ.
For experiment [5], the system named is Radical scavenging activity. Description: Antioxidant activity assessed as DPPH free radical scavenging activity at 40 ug/mL after 20 min by UV-Vis spectrophotometric analysis. Summed up:
as §1

Experiment [6] deals with Radical scavenging activity. Description: Antioxidant activity assessed as DPPH free radical scavenging activity at 60 ug/mL after 20 min by UV-Vis spectrophotometric analysis. Summed up:
as §1

Experiment [7] deals with Radical scavenging activity. As to the kind of experiment: Antioxidant activity assessed as DPPH free radical scavenging activity after 20 min by UV-Vis spectrophotometric analysis. Also noted: concentration or dose not given beside the values. Summed up: as §1
The test system of a further experiment is Bacillus thuringiensis. As to the kind of experiment: Antibacterial activity against Bacillus thuringiensis MTCC 6941 assessed as growth inhibition at 100 ug/disk after 24 hr by disk diffusion method. As to conditions: MTCC 6941, 24 h, read-out: DIZ. An outline of the steps:
as §2

In experiment [8] the test system is Radical scavenging activity. As to the kind of experiment: Antioxidant activity assessed as DPPH free radical scavenging activity at 80 ug/mL after 20 min by UV-Vis spectrophotometric analysis. Summed up: as §1
In a further experiment the test system is Rhizoctonia solani. Description: Antifungal activity against Rhizoctonia solani ITCC 5563 by food poisoning method. Summed up: (§3)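 Poisoned food technique on PDA at several concentrations. A 5 mm mycelial plug from the growing edge of a 2-week-old colony was placed inoculum-side down at the plate centre. Plates incubated at 27 °C until control growth was nearly complete. Colony diameter measured, percent inhibition calculated against control, LC50 derived. Four replicates per treatment.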

The next experiment concerns Athelia rolfsii. As to the kind of experiment: Antifungal activity against Athelia rolfsii ITCC 6181 by food poisoning method. To be noted: Agroathelia rolfsii. Summed up: as §3
The next experiment has as its system Bacillus pumilus. As to the kind of experiment: Antibacterial activity against Bacillus pumilus MTCC 2466 assessed as growth inhibition at 100 ug/disk after 24 hr by disk diffusion method. To be noted: MTCC 2466, 24 h, read-out: DIZ. An outline of the steps:
as §2

For the next experiment, the system named is Dickeya chrysanthemi. Description: Antibacterial activity against Erwinia chrysanthemi ITCC B-40 assessed as as growth inhibition at 100 ug/disk after 24 hr by disk diffusion method. To be noted: ITCC B-40, 24 h, read-out: DIZ. Summed up:
as §2

Experiment [9] relates to Radical scavenging activity. As to the kind of experiment: Antioxidant activity assessed as DPPH free radical scavenging activity at 300 ug/mL after 20 min by UV-Vis spectrophotometric analysis. An outline of the steps:
as §1

The subject of a further experiment is Pseudomonas aeruginosa. Description: Antibacterial activity against Pseudomonas aeruginosa MTCC 2581 assessed as growth inhibition at 100 ug/disk after 24 hr by disk diffusion method. To be noted: MTCC 2581, 24 h, read-out: DIZ. Summed up: as §2
Experiment [10] has as its system Radical scavenging activity. As to the kind of experiment: Antioxidant activity assessed as DPPH free radical scavenging activity at 100 ug/mL after 20 min by UV-Vis spectrophotometric analysis. An outline of the steps: as §1
In the next experiment the test system is Klebsiella pneumoniae. As to the kind of experiment: Antibacterial activity against Klebsiella pneumoniae MTCC 7028 assessed as growth inhibition at 100 ug/disk after 24 hr by disk diffusion method. To be noted: MTCC 7028, 24 h, read-out: DIZ. An outline of the steps: as §2
Experiment [11] has as its system Radical scavenging activity. As to the kind of experiment: Antioxidant activity assessed as DPPH free radical scavenging activity at 10 ug/mL after 20 min by UV-Vis spectrophotometric analysis. Summed up: as §1

Usually IC50 stands for the point on the concentration scale where inhibition reaches its midpoint. Usually LC50 stands for the concentration lethal to half of the exposed cells or organisms.

Each structure is given as a SMILES string. In brackets after ≈: the same amount, converted by molar mass.

Consider `COc1cc(C2CC(c3ccc(C)cc3)=Cc3n[nH]c(O)c32)cc(OC)c1OC` (stereo not drawn), for which the Activity is 90.6% in experiment [1]; 26.4% in experiment [2]; 91.8% in experiment [3]; 90.3% in experiment [4]; 56.9% in experiment [5]; 79.3% in experiment [6]. In addition, the Activity in [7] worked out at 56.9%; in experiment [8], 89.9%; in [9], 90.2%; in experiment [10], 90.8%; in experiment [11], 15%. For the same molecule, the zone of inhibition at 100 µg/disc in the experiment on Staphylococcus aureus, in the experiment with Xanthomonas oryzae, with Bacillus thuringiensis, in the experiment with Bacillus pumilus, in the experiment on Dickeya chrysanthemi and in the experiment with Pseudomonas aeruginosa was 0 mm in each case. For the same molecule, the zone of inhibition at 100 µg/disc in the experiment on Klebsiella pneumoniae amounted to 0 mm. Also, the IC50 in experiment [7] was found to be 29.7 µg/mL (≈ 75.7 µM). Further, the LC50 in the experiment with Rhizoctonia solani is 738 µg/mL (≈ 1880 µM); in the experiment with Athelia rolfsii, 1170 µg/mL (≈ 2990 µM).

On to `COc1ccc(C2=Cc3n[nH]c(O)c3C(c3ccc(OC)c(OC)c3)C2)cc1` (stereo not drawn), for which the Activity in experiment [1] stood at 90.8%; in experiment [2], 29.2%; in [3], 92.1%; in [4] it was 90.5%; in experiment [5], 65.3%; in experiment [6] it was 85.8%. Also, the Activity turned out to be 65.3% in experiment [7]; 90% in experiment [8]; 90.4% in experiment [9]; 91.4% in experiment [10]; 17.7% in experiment [11]. In addition, the zone of inhibition at 100 µg/disc with Staphylococcus aureus, in the experiment with Xanthomonas oryzae, in the experiment with Bacillus thuringiensis, in the experiment with Bacillus pumilus, with Dickeya chrysanthemi and in the experiment on Pseudomonas aeruginosa was 0 mm in each case. Besides, the zone of inhibition at 100 µg/disc with Klebsiella pneumoniae was 0 mm. For the same molecule, the IC50 in experiment [7] was determined as 23.94 µg/mL (≈ 63.3 µM). Moreover, the results for the LC50 with Rhizoctonia solani and in the experiment with Athelia rolfsii were 1030 µg/mL (≈ 2730 µM) and 1240 µg/mL (≈ 3280 µM), respectively.

For the molecule `COc1ccc(C2CC(c3ccc(Cl)c(Cl)c3)=Cc3n[nH]c(O)c32)cc1` (stereo not drawn), the Activity in experiment [1] was 91.3%; in [2], 31%; in experiment [3], 91.5%; in experiment [4], 91.3%; in experiment [5], 48.6%; in experiment [6], 86.1%. Moreover, the Activity was 48.5% in experiment [7]; 90.4% in experiment [8]; 90.7% in [9]; 91.1% in experiment [10]; 17.6% in experiment [11]. The zone of inhibition at 100 µg/disc in the experiment with Staphylococcus aureus, in the experiment on Xanthomonas oryzae, in the experiment with Bacillus thuringiensis, in the experiment with Bacillus pumilus, in the experiment with Dickeya chrysanthemi and with Pseudomonas aeruginosa was 0 mm throughout. For the same molecule, the zone of inhibition at 100 µg/disc in the experiment with Klebsiella pneumoniae stood at 0 mm. Moreover, the IC50 in experiment [7] was determined as 40.98 µg/mL (≈ 106 µM). Besides, the median lethal concentration (LC50) in the experiment on Rhizoctonia solani stood at 776 µg/mL (≈ 2000 µM); in the experiment with Athelia rolfsii it was 1030 µg/mL (≈ 2660 µM).

Take `CCOC(=O)C1C(=O)C=C(c2ccc(OC)cc2)CC1c1ccc(OC)c(OC)c1` (stereo not drawn): the zone of inhibition at 100 µg/disc in the experiment on Staphylococcus aureus, in the experiment with Xanthomonas oryzae, in the experiment on Bacillus thuringiensis, in the experiment on Bacillus pumilus, with Dickeya chrysanthemi and with Pseudomonas aeruginosa was 0 mm in each case. In the experiment with Klebsiella pneumoniae, the zone of inhibition at 100 µg/disc worked out at 0 mm. In experiment [7], the Activity was 4.71%. The LC50 with Rhizoctonia solani is 34 µg/mL (≈ 82.8 µM); in the experiment with Athelia rolfsii, 315 µg/mL (≈ 767 µM).

In the case of `CCOC(=O)C1C(=O)C=C(c2ccc([N+](=O)[O-])cc2)CC1c1ccc2c(c1)OCO2` (stereo not drawn), the zone of inhibition at 100 µg/disc with Staphylococcus aureus is 0 mm; in the experiment with Xanthomonas oryzae, 0 mm; with Bacillus thuringiensis it was 0 mm; in the experiment with Bacillus pumilus it was 0 mm; in the experiment with Dickeya chrysanthemi it was 10 mm; in the experiment on Pseudomonas aeruginosa it was 0 mm. Moreover, the zone of inhibition at 100 µg/disc with Klebsiella pneumoniae was found to be 0 mm. Further, in experiment [7], the Activity came out at 3.6%. The 50% lethal concentration (LC50) turned out to be 29 µg/mL (≈ 70.8 µM) with Rhizoctonia solani and 4310 µg/mL (≈ 10500 µM) in the experiment with Athelia rolfsii.
